Test results published in ChEMBL document CHEMBL1122131, “1,1,2-triphenylbut-1-enes: relationship between structure, estradiol receptor affinity, and mammary tumor inhibiting properties” (1982).

Tests used:
[1] = target: Estrogen receptor (Bos taurus) (UniProt Q9XSB5+P49884); experiment: Binding affinity against Estrogen receptor in calf-uterine cytosol relative to 17-beta-estradiol using [3H]estradiol.; assay type: protein assay
In short: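 Calf uterine cytosol was incubated with [3H]estradiol and six concentrations of unlabeled competitor at 4 °C for 16 h. Incubation was stopped with dextran-coated charcoal; after centrifugation, supernatant radioactivity was counted. The concentrations of estradiol and of test compound giving 50% displacement were read from a semilog plot. Relative binding affinity = [E2]/[I] × 100.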

Mus musculus [2] = experiment: Anti-neoplastic effect in estrogen and progesterone receptor positive hormone-dependent postmenopausal human mammary carcinoma bearing mice at 2.5 mg/kg/day; assay type: functional
In short: (§1)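 Human ER- and PR-positive, hormone-dependent postmenopausal mammary carcinoma, serially transplanted in NMRI nu/nu mice (castrated females or males, about 25 g, 6–7 weeks old, 10–12 per group). Drug given sc in olive oil 6 times/week; controls received vehicle for 4–6 weeks. Two tumor diameters measured weekly. Size is relative to treatment start (=1), averaged after 4 weeks. Compared with controls at α ≤ 0.05.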

Mus musculus [3] = experiment: Anti-neoplastic effect in estrogen and progesterone receptor positive hormone-dependent postmenopausal human mammary carcinoma bearing mice at 3.4 mg/kg/day; assay type: functional; in short: as §1
Mus musculus [4] = experiment: Anti-neoplastic effect in estrogen and progesterone receptor positive hormone-dependent postmenopausal human mammary carcinoma bearing mice at 2.2 mg/kg/day; assay type: functional; in short: as §1
Mus musculus [5] = experiment: Anti-neoplastic effect in estrogen and progesterone receptor positive hormone-dependent postmenopausal human mammary carcinoma bearing mice at 3 mg/kg/day; assay type: functional; in short: as §1
Rattus norvegicus [6] = experiment: Percent change in tumor area in DMBA-induced hormone-dependent mammary carcinoma bearing rats at 0.85 mg/kg/day; assay type: functional
In short: (§2)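 Female Sprague-Dawley rats received one 20 mg DMBA dose by gastric intubation at age 50 days. About 4 weeks later, rats with at least one tumor over 140 mm² were grouped in tens. Drug given sc in olive oil 6 times/week. Read-outs were tumors classed as complete remission, partial remission, no change or progression, plus % change in tumor area and in body weight.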

Rattus norvegicus [7] = experiment: Percent change in tumor area in DMBA-induced hormone-dependent mammary carcinoma bearing rats at 1.71 mg/kg/day; assay type: functional; in short: as §2
Rattus norvegicus [8] = experiment: Percent change in tumor area in DMBA-induced hormone-dependent mammary carcinoma bearing rats at 6.83 mg/kg/day; assay type: functional; in short: as §2
Rattus norvegicus [9] = experiment: Percent complete remission in DMBA-induced hormone-dependent mammary carcinoma bearing rats at 6.83 mg/kg/day; assay type: functional; in short: as §2
Rattus norvegicus [10] = experiment: Percent complete remission in DMBA-induced hormone-dependent mammary carcinoma bearing rats at 1.71 mg/kg/day; assay type: functional; in short: as §2
Rattus norvegicus [11] = experiment: Percent change in body weight in DMBA-induced hormone-dependent mammary carcinoma bearing rats at 0.85 mg/kg/day; assay type: functional; in short: as §2
Rattus norvegicus [12] = experiment: Percent change in body weight in DMBA-induced hormone-dependent mammary carcinoma bearing rats at 1.71 mg/kg/day; assay type: functional; in short: as §2
Rattus norvegicus [13] = experiment: Percent change in body weight in DMBA-induced hormone-dependent mammary carcinoma bearing rats at 6.83 mg/kg/day; assay type: functional; in short: as §2
Rattus norvegicus [14] = experiment: Percent tumor progression in DMBA-induced hormone-dependent mammary carcinoma bearing rats at 6.83 mg/kg/day; assay type: functional; in short: as §2
Rattus norvegicus [15] = experiment: Percent tumor progression in DMBA-induced hormone-dependent mammary carcinoma bearing rats at 1.71 mg/kg/day; assay type: functional; in short: as §2
Rattus norvegicus [16] = experiment: Percent partial remission in DMBA-induced hormone-dependent mammary carcinoma bearing rats at 6.83 mg/kg/day; assay type: functional; in short: as §2
Rattus norvegicus [17] = experiment: Percent partial remission in DMBA-induced hormone-dependent mammary carcinoma bearing rats at 1.71 mg/kg/day; assay type: functional; in short: as §2
Rattus norvegicus [18] = experiment: Percent tumor progression in DMBA-induced hormone-dependent mammary carcinoma bearing rats at 0.85 mg/kg/day; assay type: functional; in short: as §2
Rattus norvegicus [19] = experiment: Percent complete remission in DMBA-induced hormone-dependent mammary carcinoma bearing rats at 0.85 mg/kg/day; assay type: functional; in short: as §2
Rattus norvegicus [20] = experiment: Percent unchanged tumor size in DMBA-induced hormone-dependent mammary carcinoma bearing rats at 1.71 mg/kg/day; assay type: functional; in short: as §2
Rattus norvegicus [21] = experiment: Percent unchanged tumor size in DMBA-induced hormone-dependent mammary carcinoma bearing rats at 0.85 mg/kg/day; assay type: functional; in short: as §2
Rattus norvegicus [22] = experiment: Percent unchanged tumor size in DMBA-induced hormone-dependent mammary carcinoma bearing rats at 6.83 mg/kg/day; assay type: functional; in short: as §2
Rattus norvegicus [23] = experiment: Percent partial remission in DMBA-induced hormone-dependent mammary carcinoma bearing rats at 0.85 mg/kg/day; assay type: functional; in short: as §2

Row | RBA [1] [%] | SMILES | Tumor size (Mus musculus [2]) | Tumor size (Mus musculus [5]) | also measured
1 | 1.5 | CCC(=C(c1cccc(OC(C)=O)c1)c1cccc(OC(C)=O)c1)c1cccc(OC(C)=O)c1 |  |  | Tumor size (Mus musculus [3]): 2.12; Change (Rattus norvegicus [6]): 102%; Change (Rattus norvegicus [7]): 78%; Change (Rattus norvegicus [8]): 54%; Change (Rattus norvegicus [9]): 5%; Change (Rattus norvegicus [10]): 3%; Change (Rattus norvegicus [11]): 5.2%; Change (Rattus norvegicus [12]): 3.2%; Change (Rattus norvegicus [13]): 3.6%; Tumors (Rattus norvegicus [14]): 35%; Tumors (Rattus norvegicus [15]): 44%; Tumors (Rattus norvegicus [16]): 30%; Tumors (Rattus norvegicus [17]): 16%; Tumors (Rattus norvegicus [18]): 40%; Tumors (Rattus norvegicus [19]): 2%; Tumors (Rattus norvegicus [20]): 37%; Tumors (Rattus norvegicus [21]): 44%; Tumors (Rattus norvegicus [22]): 30%; Tumors (Rattus norvegicus [23]): 14%
2 | 0.3 | CC/C(=C(\c1ccccc1)c1cccc(OC(C)=O)c1)c1ccccc1 | 2.41 |  | 
3 | 1.1 | CC/C(=C(/c1ccccc1)c1cccc(OC(C)=O)c1)c1cccc(OC(C)=O)c1 |  | 1.35 | 
4 | 1.8 | CC/C(=C(/c1ccc(OC(C)=O)cc1)c1cccc(OC(C)=O)c1)c1cccc(OC(C)=O)c1 |  |  | Tumor size (Mus musculus [3]): 2.44
5 | 0.2 | CC/C(=C(\c1ccccc1)c1cccc(OC(C)=O)c1)c1cccc(OC(C)=O)c1 |  | 2.36 | 
6 | 1.2 | CCC(=C(c1cccc(OC(C)=O)c1)c1cccc(OC(C)=O)c1)c1ccccc1 |  | 2.4 | 
7 | 1.5 | CCC(=C(c1ccccc1)c1ccccc1)c1cccc(OC(C)=O)c1 | 1.04 |  | 
8 | 2.7 | CC/C(=C(\c1ccc(OC(C)=O)cc1)c1cccc(OC(C)=O)c1)c1cccc(OC(C)=O)c1 |  |  | Tumor size (Mus musculus [3]): 1.69

More lines, now with the values behind:

Row | SMILES | RBA [1] [%] | Tumor size (Mus musculus [2]) | Tumor size (Mus musculus [5]) | also measured
9 | CCC(=C(c1ccccc1)c1ccccc1)c1ccc(OC(C)=O)cc1 | 3.8 | 1.12 |  | 
10 | CC/C(=C(\c1ccc(OC(C)=O)cc1)c1cccc(OC(C)=O)c1)c1ccc(OC(C)=O)cc1 | 3 |  |  | Tumor size (Mus musculus [3]): 2.04
11 | CCC(=C(c1ccccc1)c1ccccc1)c1ccccc1 | 0.8 |  |  | Tumor size (Mus musculus [4]): 1.61
12 | CCC(=C(c1ccc(OC(C)=O)cc1)c1ccc(OC(C)=O)cc1)c1ccccc1 | 6.8 |  | 0.81 | 
13 | CC/C(=C(/c1ccccc1)c1cccc(OC(C)=O)c1)c1ccccc1 | 0.7 | 2.12 |  | 
14 | CC/C(=C(/c1ccccc1)c1ccc(OC(C)=O)cc1)c1ccc(OC(C)=O)cc1 | 5.9 |  | 0.83 | 
15 | CC/C(=C(\c1ccccc1)c1ccc(OC(C)=O)cc1)c1ccc(OC(C)=O)cc1 | 1 |  | 1.39 | 
16 | CCC(=C(c1ccc(OC(C)=O)cc1)c1ccc(OC(C)=O)cc1)c1ccc(OC(C)=O)cc1 | 4.2 |  |  | Tumor size (Mus musculus [3]): 1.52
17 | CC/C(=C(\c1ccccc1)c1ccc(OC(C)=O)cc1)c1ccccc1 | 2 | 1.3 |  | 
18 | CC/C(=C(/c1ccccc1)c1ccc(OC(C)=O)cc1)c1ccccc1 | 5.7 | 1.24 |  | 
